The source of these data is ChEMBL document CHEMBL4229372, “Synthesis and anti-mitotic activity of 2,4- or 2,6-disubstituted- and 2,4,6-trisubstituted-2H-pyrazolo[4,3-c]pyridines” (2018).

Assay [1] deals with K562. In words: Growth inhibition of human K562 cells after 72 hrs by Calcein AM dye based fluorescence assay. The settings on record: K562, 72 h. It is filed as functional. A digest of the protocol: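 Cells in DMEM with 10% FBS at 37 °C, 5% CO2, treated in triplicate with six doses for 72 h. Calcein AM was added for 1 h and live-cell fluorescence read at 485/538 nm. GI50 was taken from dose-response curves.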

For assay [2], the system named is K562. In words: Cell cycle arrest in human K562 cells assessed as accumulation at sub G1 phase at 10 uM after 24 hrs by propidium iodide staining-based flow cytometric analysis (reference value: 15%). Type of assay: functional.
The test system of assay [3] is K562. The experiment in a line: Cell cycle arrest in human K562 cells assessed as accumulation at S phase at 10 uM after 24 hrs by propidium iodide staining-based flow cytometric analysis (reference value: 50.3%). It is filed as functional.
Assay [4] has as its system MCF7. The experiment in a line: Cell cycle arrest in human MCF7 cells assessed as accumulation at S phase at 10 uM after 24 hrs by propidium iodide staining-based flow cytometric analysis (reference value: 34.1%). It is filed as functional. In a few lines: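 MCF-7 cells in DMEM with 10% FBS and penicillin/streptomycin at 37 °C, 5% CO2. Asynchronous cells were treated 24 h, PBS-washed, trypsinized and quenched with 0.1% trypsin inhibitor. Staining used 5× citrate/IGEPAL/spermine/Tris buffer (pH 7.6) with 50 μg/mL propidium iodide. DNA content was read by 488 nm flow cytometry and cell-cycle phases modelled.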

Assay [5] relates to K562. In words: Cell cycle arrest in human K562 cells assessed as accumulation at G2/M phase after 24 hrs by propidium iodide staining-based flow cytometric analysis. It is filed as functional.
Assay [6] deals with K562. In words: Cell cycle arrest in human K562 cells assessed as accumulation at G2/M phase assessed as accumulation of histone H3 phosphorylation at serine 10 residues at 5 uM after 24 hrs by propidium iodide staining-based flow cytometric analysis (reference value: 2.2%). Type of assay: functional.
Assay [7] has as its system K562. The experiment in a line: Induction of apoptosis in human K562 cells assessed as activation of caspase 3/7 using Ac-DEVD-AMC as substrate after 24 hrs by fluorescence assay. It is filed as functional, cell-based. In a few lines: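 K562 cells were cultured overnight and treated with increasing concentrations for 24 h. Lysis buffer (3×; HEPES pH 7.4, NaCl, KCl, MgCl2, EGTA, NP40, CHAPS, sucrose, DTT, PMSF) containing 150 μM Ac-DEVD-AMC was added for 2 h. Fluorescence was read at 346/442 nm and normalized to untreated control.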

Assay [8] has as its target Cyclin-dependent kinase 1 (Homo sapiens) (UniProt P06493). The experiment in a line: Inhibition of CDK1 (unknown origin).
Assay [9] has as its target Serine/threonine-protein kinase NIM1 (Homo sapiens) (UniProt Q8IY84). In words: Inhibition of NIM1 (unknown origin).
The target in assay [10] is Serine/threonine-protein kinase 38 (Homo sapiens) (UniProt Q15208). The experiment in a line: Inhibition of NDR1 (unknown origin).
Serine/threonine-protein kinase 38 (Homo sapiens), sequence (Q15208 2-465 limits assumed): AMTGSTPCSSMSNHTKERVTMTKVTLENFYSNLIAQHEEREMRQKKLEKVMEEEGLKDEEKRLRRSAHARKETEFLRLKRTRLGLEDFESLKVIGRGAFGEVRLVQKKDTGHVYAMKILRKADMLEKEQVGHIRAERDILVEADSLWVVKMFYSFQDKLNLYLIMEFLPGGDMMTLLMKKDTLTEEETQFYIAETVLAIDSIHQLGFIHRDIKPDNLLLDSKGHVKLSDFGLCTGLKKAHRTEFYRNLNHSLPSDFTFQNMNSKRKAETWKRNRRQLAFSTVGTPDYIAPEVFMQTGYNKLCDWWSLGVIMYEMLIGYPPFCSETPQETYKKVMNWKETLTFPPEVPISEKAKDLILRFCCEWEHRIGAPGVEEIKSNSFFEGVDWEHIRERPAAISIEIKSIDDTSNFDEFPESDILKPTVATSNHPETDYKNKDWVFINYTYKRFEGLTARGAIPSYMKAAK
For assay [11], the target named is T1, Serine/threonine-protein kinase Nek2 (Homo sapiens) (UniProt P51955).
T1 sequence (whole entry): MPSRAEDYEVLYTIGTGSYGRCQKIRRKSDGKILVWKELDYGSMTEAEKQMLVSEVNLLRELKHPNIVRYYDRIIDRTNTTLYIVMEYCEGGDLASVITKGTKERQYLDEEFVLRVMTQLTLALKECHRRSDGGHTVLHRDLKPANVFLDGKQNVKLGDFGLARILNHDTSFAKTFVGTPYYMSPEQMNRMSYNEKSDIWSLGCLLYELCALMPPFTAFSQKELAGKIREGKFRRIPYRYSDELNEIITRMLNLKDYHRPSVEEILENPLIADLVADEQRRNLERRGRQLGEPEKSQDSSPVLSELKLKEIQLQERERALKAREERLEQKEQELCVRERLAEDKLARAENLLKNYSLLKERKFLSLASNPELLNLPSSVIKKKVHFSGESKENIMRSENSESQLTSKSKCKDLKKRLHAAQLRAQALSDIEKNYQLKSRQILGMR
The experiment in a line: Inhibition of NEK2 (unknown origin).

Assay [12] concerns the target Serine/threonine-protein kinase pim-2 (Homo sapiens) (UniProt Q9P1W9). The experiment in a line: Inhibition of PIM2 (unknown origin).
Assay [13] has as its target T2, Dual specificity protein kinase TTK (Homo sapiens) (UniProt P33981).
T2 sequence (whole entry): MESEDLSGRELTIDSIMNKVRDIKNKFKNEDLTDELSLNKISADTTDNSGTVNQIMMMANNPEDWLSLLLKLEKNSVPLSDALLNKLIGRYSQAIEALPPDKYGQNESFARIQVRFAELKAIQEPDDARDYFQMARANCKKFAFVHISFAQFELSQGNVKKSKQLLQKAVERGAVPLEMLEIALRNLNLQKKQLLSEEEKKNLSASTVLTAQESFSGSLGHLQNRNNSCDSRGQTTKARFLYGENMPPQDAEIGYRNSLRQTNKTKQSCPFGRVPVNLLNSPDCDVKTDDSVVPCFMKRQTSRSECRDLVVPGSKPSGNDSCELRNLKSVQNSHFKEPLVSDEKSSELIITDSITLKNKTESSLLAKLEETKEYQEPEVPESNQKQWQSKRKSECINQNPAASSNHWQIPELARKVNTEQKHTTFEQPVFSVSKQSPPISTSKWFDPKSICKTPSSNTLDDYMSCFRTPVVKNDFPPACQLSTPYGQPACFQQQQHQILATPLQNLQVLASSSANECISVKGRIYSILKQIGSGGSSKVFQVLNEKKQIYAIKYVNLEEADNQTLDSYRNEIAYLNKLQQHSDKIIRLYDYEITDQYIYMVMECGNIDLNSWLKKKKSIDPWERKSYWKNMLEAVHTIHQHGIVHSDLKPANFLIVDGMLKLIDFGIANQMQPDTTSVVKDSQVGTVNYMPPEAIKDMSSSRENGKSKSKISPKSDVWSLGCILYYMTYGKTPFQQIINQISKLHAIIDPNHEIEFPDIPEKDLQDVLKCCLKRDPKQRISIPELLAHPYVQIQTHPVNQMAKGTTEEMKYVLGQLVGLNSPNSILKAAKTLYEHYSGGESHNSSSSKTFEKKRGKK
The experiment in a line: Inhibition of TTK (unknown origin).

In assay [14] the test system is K562. The experiment in a line: Induction of apoptosis in human K562 cells assessed as increase in PARP1 cleavage after 24 hrs by Immunoblotting. Type of assay: functional, cell-based. In a few lines:
(§1)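 Cells treated 24 h with a range of doses, with 1 μM doxorubicin as control. Cells were harvested into Laemmli buffer, run on SDS-PAGE and blotted to nitrocellulose. Membranes were probed overnight with primary antibodies (PARP, Ser139-phospho-H2AX, Bcl-2, β-actin loading control), then peroxidase secondaries, with ECL detection on a CCD imager.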

For assay [15], the system named is MCF7. In words: Induction of apoptosis in human MCF7 cells assessed as increase in PARP1 cleavage after 24 hrs by Immunoblotting. It is filed as functional, cell-based. In a few lines:
as §1

In assay [16] the test system is K562. The experiment in a line: Induction of apoptosis in human K562 cells assessed as increase in gammaH2AX level at 1.25 to 20 uM after 24 hrs by immunoblotting. It is filed as functional, cell-based. In a few lines: as §1
The subject of assay [17] is MCF7. In words: Induction of apoptosis in human MCF7 cells assessed as increase in phosphorylated Bcl2 level at 1.25 to 20 uM after 24 hrs by immunoblotting. It is filed as functional, cell-based. A digest of the protocol: as §1
For assay [18], the target named is Serine/threonine-protein kinase Nek6 (Homo sapiens) (UniProt Q9HC98). In words: Inhibition of NEK6 (unknown origin).
Serine/threonine-protein kinase Nek6 (Homo sapiens), sequence (Q9HC98 whole entry): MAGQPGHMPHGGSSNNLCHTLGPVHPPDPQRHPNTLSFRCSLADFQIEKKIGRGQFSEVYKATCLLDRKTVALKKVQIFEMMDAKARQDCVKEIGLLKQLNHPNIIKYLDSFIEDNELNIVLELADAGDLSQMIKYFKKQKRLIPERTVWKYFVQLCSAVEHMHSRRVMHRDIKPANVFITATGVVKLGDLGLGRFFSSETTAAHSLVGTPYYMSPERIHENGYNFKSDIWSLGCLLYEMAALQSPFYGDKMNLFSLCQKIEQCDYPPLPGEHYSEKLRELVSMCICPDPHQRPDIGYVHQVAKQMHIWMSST
The target in assay [19] is Serine/threonine-protein kinase PLK3 (Homo sapiens) (UniProt Q9H4B4). In words: Inhibition of PLK3 (unknown origin).
Serine/threonine-protein kinase PLK3 (Homo sapiens), sequence (Q9H4B4 whole entry, looked up): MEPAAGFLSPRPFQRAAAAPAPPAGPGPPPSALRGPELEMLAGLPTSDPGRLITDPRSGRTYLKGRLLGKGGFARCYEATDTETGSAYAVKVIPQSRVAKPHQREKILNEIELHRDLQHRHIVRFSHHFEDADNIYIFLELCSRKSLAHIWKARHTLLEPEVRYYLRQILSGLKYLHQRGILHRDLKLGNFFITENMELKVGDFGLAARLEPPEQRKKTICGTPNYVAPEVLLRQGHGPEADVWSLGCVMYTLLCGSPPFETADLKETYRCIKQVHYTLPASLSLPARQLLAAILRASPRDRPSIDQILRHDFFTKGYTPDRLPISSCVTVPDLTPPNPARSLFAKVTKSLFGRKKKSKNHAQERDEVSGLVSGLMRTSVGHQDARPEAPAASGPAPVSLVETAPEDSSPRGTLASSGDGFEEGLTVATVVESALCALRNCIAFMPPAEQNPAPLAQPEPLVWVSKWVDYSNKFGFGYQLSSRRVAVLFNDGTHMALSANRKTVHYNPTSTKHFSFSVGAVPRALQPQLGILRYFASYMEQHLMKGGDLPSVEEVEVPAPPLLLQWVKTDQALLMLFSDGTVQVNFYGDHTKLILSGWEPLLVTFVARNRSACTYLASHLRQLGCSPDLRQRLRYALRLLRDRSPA

Activity calls are given as the source filed them. The calls are words filed in the database; no cut-off is given here.

Serine/threonine-protein kinase NIM1 (Homo sapiens), sequence (Q8IY84 whole entry): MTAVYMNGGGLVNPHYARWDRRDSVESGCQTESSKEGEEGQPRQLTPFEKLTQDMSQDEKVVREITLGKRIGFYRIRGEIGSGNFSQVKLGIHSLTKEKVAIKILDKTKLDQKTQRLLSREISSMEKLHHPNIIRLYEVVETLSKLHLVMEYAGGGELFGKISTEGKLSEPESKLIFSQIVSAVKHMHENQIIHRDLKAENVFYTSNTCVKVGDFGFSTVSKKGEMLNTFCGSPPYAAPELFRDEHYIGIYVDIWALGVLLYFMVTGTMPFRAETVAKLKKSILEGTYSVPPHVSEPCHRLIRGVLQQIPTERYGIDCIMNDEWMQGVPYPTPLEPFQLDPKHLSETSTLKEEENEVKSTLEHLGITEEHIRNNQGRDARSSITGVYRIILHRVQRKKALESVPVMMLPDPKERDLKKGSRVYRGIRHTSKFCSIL
Cyclin-dependent kinase 1 (Homo sapiens), sequence (P06493 whole entry, looked up): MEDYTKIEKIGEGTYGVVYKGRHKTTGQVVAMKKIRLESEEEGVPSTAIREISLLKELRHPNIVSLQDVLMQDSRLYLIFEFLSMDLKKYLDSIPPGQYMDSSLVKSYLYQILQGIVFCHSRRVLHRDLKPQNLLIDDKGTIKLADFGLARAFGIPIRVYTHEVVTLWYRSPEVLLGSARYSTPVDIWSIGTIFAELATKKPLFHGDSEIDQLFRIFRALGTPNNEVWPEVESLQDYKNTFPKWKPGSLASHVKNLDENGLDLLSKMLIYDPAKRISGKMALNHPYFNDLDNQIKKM
Serine/threonine-protein kinase pim-2 (Homo sapiens), sequence (Q9P1W9 whole entry, looked up): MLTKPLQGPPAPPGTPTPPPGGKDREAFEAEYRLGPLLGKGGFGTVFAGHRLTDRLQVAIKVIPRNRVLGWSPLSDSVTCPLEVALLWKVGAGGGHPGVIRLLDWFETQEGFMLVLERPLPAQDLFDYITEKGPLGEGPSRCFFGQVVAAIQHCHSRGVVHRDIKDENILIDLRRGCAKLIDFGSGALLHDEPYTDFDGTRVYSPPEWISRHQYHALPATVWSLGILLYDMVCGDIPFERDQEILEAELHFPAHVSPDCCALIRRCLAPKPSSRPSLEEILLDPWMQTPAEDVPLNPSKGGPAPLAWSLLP

With `CCCCCc1cc2nn(-c3ccccc3)cc2cn1`, in the assay with K562 [1], the GI50 is 2.1 µM. Besides, the Activity with K562 [2] was 35.4%; in the assay on K562 [3] it was 3.3%; in the assay with MCF7 [4], 26.3%; in the assay on K562 [5], “Dose-dependent effect”; in the assay with K562 [6], 20.4%; with K562 [7] it was “Dose-dependent effect”. Further, the Activity result in the assay on K562 [14] and in the assay on MCF7 [15] was “Dose-dependent effect” in each case. For the same compound, the inhibition entry in [8], in assay [9], in assay [10], in assay [11], in assay [12] and in assay [13] was “inactive” in each case. The inhibition result in [18] and in assay [19] was “inactive” each time. Moreover, the result in the assay on K562 [16] and in the assay with MCF7 [17] was Active.
